# ChEMBL document CHEMBL3259701, “Siderophore receptor-mediated uptake of lactivicin analogues in gram-negative bacteria” (J Med Chem, 2014)
# Assays:
# Type in all cases: functional
# Pseudomonas aeruginosa [1] = assay: Antibacterial activity against Pseudomonas aeruginosa PAO1 harboring siderophore receptor piuA and pirA double mutant in Mueller-Hinton broth medium by CLSI broth microdilution method
# Procedure, shortened: (§1)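 MIC by CLSI broth microdilution in standard Mueller Hinton broth. Tested against wild-type P. aeruginosa PAO1 and an isogenic panel lacking one or more siderophore receptors.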
# Pseudomonas aeruginosa [2] = assay: Antibacterial activity against Pseudomonas aeruginosa PAO1 harboring siderophore receptor pirA and pfeA double mutant in Mueller-Hinton broth medium by CLSI broth microdilution method; procedure, shortened: as §1
# Pseudomonas aeruginosa [3] = assay: Antibacterial activity against Pseudomonas aeruginosa PAO1 harboring siderophore receptor piuA, pfeA and pirA mutant in Mueller-Hinton broth medium by CLSI broth microdilution method; procedure, shortened: as §1
# Pseudomonas aeruginosa [4] = assay: Ratio of MIC for Pseudomonas aeruginosa PAO1 harboring siderophore receptor fptA mutant to MIC for wild type Pseudomonas aeruginosa PAO1 in Mueller-Hinton broth medium by CLSI broth microdilution method
# Procedure, shortened: (§2)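 Receptor-deficient PAO1 strain MIC divided by parent PAO1 MIC. Both MICs were obtained by CLSI broth microdilution in standard Mueller Hinton broth. A shift greater than 4× was taken to indicate that the deleted receptor(s) take part in drug uptake.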
# Pseudomonas aeruginosa [5] = assay: Ratio of MIC for Pseudomonas aeruginosa PAO1 harboring siderophore receptor pfeA mutant to MIC for wild type Pseudomonas aeruginosa PAO1 in Mueller-Hinton broth medium by CLSI broth microdilution method; procedure, shortened: as §2
# Pseudomonas aeruginosa [6] = assay: Ratio of MIC for Pseudomonas aeruginosa PAO1 harboring siderophore receptor piuA and fpvA double mutant to MIC for wild type Pseudomonas aeruginosa PAO1 in Mueller-Hinton broth medium by CLSI broth microdilution method
# Procedure, shortened: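 Broth microdilution MIC per CLSI in standard Mueller-Hinton broth, run against wild-type P. aeruginosa PAO1 and isogenic PAO1 strains lacking one or more siderophore receptors. Value is the mutant-strain MIC divided by the PAO1 MIC.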
# Pseudomonas aeruginosa [7] = assay: Antibacterial activity against Pseudomonas aeruginosa PAO1 in medium containing low-Fe by CLSI broth microdilution method
# Procedure, shortened: (§3)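 MIC by CLSI broth microdilution in a modified Mueller Hinton broth depleted of iron to mimic the low-iron in vivo environment. Tested against PAO1 and isogenic strains lacking one or more siderophore receptors.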
# Pseudomonas aeruginosa [8] = assay: Antibacterial activity against Pseudomonas aeruginosa PAO1 harboring siderophore receptor fptA mutant in medium containing low-Fe by CLSI broth microdilution method; procedure, shortened: as §3
# Pseudomonas aeruginosa [9] = assay: Antibacterial activity against Pseudomonas aeruginosa PAO1 harboring siderophore receptor piuA and pirA double mutant in medium containing low-Fe by CLSI broth microdilution method; procedure, shortened: as §3
# Pseudomonas aeruginosa [10] = assay: Ratio of MIC for Pseudomonas aeruginosa PAO1 harboring siderophore receptor piuA and fpvA double mutant to MIC for wild type Pseudomonas aeruginosa PAO1 in medium containing low-Fe by CLSI broth microdilution method
# Procedure, shortened: (§4)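 CLSI broth microdilution MICs in a modified Mueller-Hinton broth depleted of iron to mimic low in vivo iron. Tested against wild-type PAO1 and isogenic siderophore receptor knockout strains. Reported as the knockout-strain MIC divided by the PAO1 MIC in the same iron-depleted medium.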
# Pseudomonas aeruginosa [11] = assay: Ratio of MIC for Pseudomonas aeruginosa PAO1 harboring siderophore receptor piuA and fptA double mutant to MIC for wild type Pseudomonas aeruginosa PAO1 in medium containing low-Fe by CLSI broth microdilution method; procedure, shortened: as §4
# Pseudomonas aeruginosa [12] = assay: Ratio of MIC for Pseudomonas aeruginosa PAO1 harboring siderophore receptor piuA and pfeA double mutant to MIC for wild type Pseudomonas aeruginosa PAO1 in medium containing low-Fe by CLSI broth microdilution method; procedure, shortened: as §4
# Pseudomonas aeruginosa [13] = assay: Ratio of MIC for wild type Pseudomonas aeruginosa PAO1 in MHB medium to MIC for wild type Pseudomonas aeruginosa PAO1 in medium containing low-Fe by CLSI broth microdilution method
# Procedure, shortened: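 MICs for wild-type P. aeruginosa PAO1 were determined by CLSI broth microdilution in standard Mueller Hinton broth and, in parallel, in a modified broth depleted of iron to mimic the low-iron in vivo environment. The ratio compares the MIC in standard MHB with the MIC in iron-depleted broth.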
# Pseudomonas aeruginosa [14] = assay: Ratio of MIC for Pseudomonas aeruginosa PAO1 harboring siderophore receptor fpvA mutant in MHB medium to MIC for Pseudomonas aeruginosa PAO1 harboring siderophore receptor fpvA mutant in medium containing low-Fe by CLSI broth microdilution method
# Pseudomonas aeruginosa [15] = assay: Ratio of MIC for Pseudomonas aeruginosa PAO1 harboring siderophore receptor piuA and fpvA double mutant in MHB medium to MIC for Pseudomonas aeruginosa PAO1 harboring siderophore receptor piuA and fpvA double mutant in medium containing low-Fe by CLSI broth microdilution method
# Pseudomonas aeruginosa [16] = assay: Antibacterial activity against Pseudomonas aeruginosa PAO1 harboring siderophore receptor pirA mutant in medium containing aztreonam and low-Fe by CLSI broth microdilution method
# Pseudomonas aeruginosa [17] = assay: Antibacterial activity against Pseudomonas aeruginosa PAO1 harboring siderophore receptor fptA mutant in medium containing aztreonam and low-Fe by CLSI broth microdilution method
# Pseudomonas aeruginosa [18] = assay: Antibacterial activity against Pseudomonas aeruginosa PAO1 harboring siderophore receptor piuA and fpvA double mutant in medium containing aztreonam and low-Fe by CLSI broth microdilution method
# Pseudomonas aeruginosa [19] = assay: Antibacterial activity against Pseudomonas aeruginosa PAO1 harboring siderophore receptor piuA and fptA double mutant in medium containing aztreonam and low-Fe by CLSI broth microdilution method
# Pseudomonas aeruginosa [20] = assay: Antibacterial activity against Pseudomonas aeruginosa PAO1 harboring siderophore receptor pirA and pfeA double mutant in medium containing aztreonam and low-Fe by CLSI broth microdilution method
# Pseudomonas aeruginosa [21] = assay: Ratio of MIC for Pseudomonas aeruginosa PAO1 harboring siderophore receptor fpvA mutant to MIC for wild type Pseudomonas aeruginosa PAO1 in medium containing aztreonam and low-Fe by CLSI broth microdilution method
# Pseudomonas aeruginosa [22] = assay: Ratio of MIC for Pseudomonas aeruginosa PAO1 harboring siderophore receptor piuA and fptA double mutant to MIC for wild type Pseudomonas aeruginosa PAO1 in medium containing aztreonam and low-Fe by CLSI broth microdilution method
# Escherichia coli [23] = assay: Antibacterial activity against Escherichia coli DH5alpha by CLSI broth microdilution method; settings: DH5[alpha]
# Escherichia coli [24] = assay: Antibacterial activity against Escherichia coli DH5alpha harboring pUCP26 empty vector by CLSI broth microdilution method; settings: DH5[alpha]
# Escherichia coli [25] = assay: Antibacterial activity against Escherichia coli DH5alpha expressing beta-lactamase CTX-M-15 by CLSI broth microdilution method; settings: DH5[alpha]
# Escherichia coli [26] = assay: Antibacterial activity against Escherichia coli DH5alpha expressing beta-lactamase VIM-2 by CLSI broth microdilution method; settings: DH5[alpha]
# Escherichia coli [27] = assay: Antibacterial activity against Escherichia coli DH5alpha expressing beta-lactamase OXA-24/40 by CLSI broth microdilution method; settings: DH5[alpha]
# Escherichia coli [28] = assay: Antibacterial activity against Escherichia coli EC-28 by CLSI broth microdilution method
# Pseudomonas aeruginosa [29] = assay: Antibacterial activity against Pseudomonas aeruginosa 1091-05 by CLSI broth microdilution method
# Klebsiella pneumoniae = assay: Antibacterial activity against Klebsiella pneumoniae KP-3700 by CLSI broth microdilution method
# Pseudomonas aeruginosa [30] = assay: Antibacterial activity against Pseudomonas aeruginosa PAO1 harboring siderophore receptor pirA mutant in Mueller-Hinton broth medium by CLSI broth microdilution method; procedure, shortened: as §1
# Pseudomonas aeruginosa [31] = assay: Antibacterial activity against Pseudomonas aeruginosa PAO1 harboring siderophore receptor fpvA mutant in Mueller-Hinton broth medium by CLSI broth microdilution method; procedure, shortened: as §1
# Pseudomonas aeruginosa [32] = assay: Antibacterial activity against Pseudomonas aeruginosa PAO1 harboring siderophore receptor piuA and fptA double mutant in Mueller-Hinton broth medium by CLSI broth microdilution method; procedure, shortened: as §1
smiles,measurement,setting,value
CC(C)(O/N=C(\C(=O)N[C@H]1CON(C2(C(=O)O)C[C@H](N3C(=O)c4cc(O)c(O)cc4C3=O)C(=O)O2)C1=O)c1csc(N)n1)C(=O)O (stereo partly drawn),MIC,Pseudomonas aeruginosa [1],16 mg/L
same,MIC,Pseudomonas aeruginosa [2],0.5 mg/L
same,MIC,Pseudomonas aeruginosa [3],16 mg/L
same,Ratio,Pseudomonas aeruginosa [4],8
same,Ratio,Pseudomonas aeruginosa [5],1
same,Ratio,Pseudomonas aeruginosa [6],32
same,MIC,Pseudomonas aeruginosa [7],≤ 0.03 mg/L
same,MIC,Pseudomonas aeruginosa [8],0.06 mg/L
same,MIC,Pseudomonas aeruginosa [9],0.25 mg/L
same,Ratio,Pseudomonas aeruginosa [10],>=8
same,Ratio,Pseudomonas aeruginosa [11],>=16
same,Ratio,Pseudomonas aeruginosa [12],>=4
same,Ratio,Pseudomonas aeruginosa [13],16
same,Ratio,Pseudomonas aeruginosa [14],512
same,Ratio,Pseudomonas aeruginosa [15],64
same,MIC,Pseudomonas aeruginosa [16],4 mg/L
same,MIC,Pseudomonas aeruginosa [17],4 mg/L
same,MIC,Pseudomonas aeruginosa [18],4 mg/L
same,MIC,Pseudomonas aeruginosa [19],4 mg/L
same,MIC,Pseudomonas aeruginosa [20],4 mg/L
same,Ratio,Pseudomonas aeruginosa [21],0.5
same,Ratio,Pseudomonas aeruginosa [22],1
same,MIC,Escherichia coli [23],0.03 mg/L
same,MIC,Escherichia coli [24],0.03 mg/L
same,MIC,Escherichia coli [25],0.015 mg/L
same,MIC,Escherichia coli [26],0.015 mg/L
same,MIC,Escherichia coli [27],0.03 mg/L
same,MIC,Escherichia coli [28],0.25 mg/L
same,MIC,Pseudomonas aeruginosa [29],0.5 mg/L
same,MIC,Klebsiella pneumoniae,0.5 mg/L
same,MIC,Pseudomonas aeruginosa [30],0.5 mg/L
same,MIC,Pseudomonas aeruginosa [31],16 mg/L
same,MIC,Pseudomonas aeruginosa [32],8 mg/L
